Experimental data as given in ChEMBL document CHEMBL3421570, “Combinatorial Libraries As a Tool for the Discovery of Novel, Broad-Spectrum Antibacterial Agents Targeting the ESKAPE Pathogens” (J Med Chem, 2015).
Values after ≈ are worked out from the molar mass of the structure shown. Active and inactive are the calls of the source. The calls are words filed in the database; no cut-off is given here.

Experiments:
Enterobacter cloacae [1] = test: Antimicrobial activity against Enterobacter cloacae assessed as inhibition of microbial growth after 24 hrs; format: functional
Method in brief: (§1)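 Broth microdilution against multidrug-resistant clinical ESKAPE isolates. Overnight cultures (TSB for Gram-positives, LB for Gram-negatives) diluted 1:1000 in fresh medium, compound in DMF (≤2.0% DMF) added at decreasing concentrations, 37°C.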

Staphylococcus aureus [2] = test: Induction of spontaneous mutation in Staphylococcus aureus at 2 to 10 MIC; format: functional, organism-based
[3] = Cytotoxicity against human A549 cells assessed as cell viability recovery up to 125 uM after 48 hrs by MTT assay; format: cell-based; details: read-out: Activity
Method in brief: (§2)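 A549 cells grown in F-12K with L-glutamine, 10% FBS, 1% penicillin-streptomycin, seeded at 1.0 × 10^5 ml−1, allowed to adhere 24 h (37°C, 5% CO2), then exposed to compound in 45% w/v (2-hydroxypropyl)-β-cyclodextrin vehicle for 48 h. MTT 4 h, formazan solubilized in DMSO, absorbance 540 nm. Percent recovery versus vehicle-only; IC50 derived; at least three independent experiments.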

Pseudomonas aeruginosa [4] = test: Induction of spontaneous mutation in Pseudomonas aeruginosa at 2 to 10 MIC; format: functional, organism-based; details: 2 to 10 x MIC
[5] = Selectivity index, ratio of IC50 for human A549 cells to MIC for Enterobacter cloacae
Enterococcus faecium [6] = test: Antibiofilm activity against Enterococcus faecium incubated for 24 hrs followed by biofilm resuspension in PBS and measured after 24 hrs; format: functional
Method in brief: (§3)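 Biofilms grown 24 h in 96-well plates from overnight cultures standardized to OD600 0.5 in fresh medium (human serum only for S. aureus; TSB for Gram-positives, LB for Gram-negatives). Medium then replaced with fresh medium containing a concentration range above and below MIC, 37°C overnight. After 24 h biofilm resuspended in PBS, serially diluted, plated in duplicate, CFU counted after 24 h at 37°C. Activity relative to untreated; three technical replicates; MBEC50 reported.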

Klebsiella pneumoniae [7] = test: Antimicrobial activity against Klebsiella pneumoniae assessed as inhibition of microbial growth after 24 hrs; format: functional; method in brief: as §1
Klebsiella pneumoniae [8] = test: Antimicrobial activity against Klebsiella pneumoniae assessed as inhibition of microbial growth at 45 uM after 24 hrs; format: functional, organism-based
Method in brief: (§4)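 Broth microdilution single-concentration read: overnight cultures diluted 1:1000, compound in DMF (≤2.0%) added, 37°C for 24 h, growth inhibition scored visually by lack of turbidity; triplicate. Gram-positives grown in TSB, Gram-negatives in LB.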

Enterococcus faecium [9] = test: Induction of spontaneous mutation in Enterococcus faecium at 2 to 10 MIC; format: functional, organism-based
Pseudomonas aeruginosa [10] = test: Antimicrobial activity against Pseudomonas aeruginosa isolate 1420 assessed as inhibition of microbial growth at 2 uM after 24 hrs; format: functional, organism-based
Pseudomonas aeruginosa [11] = test: Antimicrobial activity against Pseudomonas aeruginosa isolate 1420 assessed as inhibition of microbial growth at 2 uM in presence of 100 uM efflux pump inhibitor reserpine after 24 hrs; format: functional, organism-based
Staphylococcus aureus [12] = test: Bactericidal activity against Staphylococcus aureus after 24 hrs; format: functional
Enterobacter cloacae [13] = test: Bactericidal activity against Enterobacter cloacae after 24 hrs; format: functional
Pseudomonas aeruginosa [14] = test: Antimicrobial activity against Pseudomonas aeruginosa assessed as inhibition of microbial growth at 45 uM after 24 hrs; format: functional, organism-based; method in brief: as §4
Klebsiella pneumoniae [15] = test: Bactericidal activity against Klebsiella pneumoniae after 24 hrs; format: functional
Staphylococcus aureus [16] = test: Antimicrobial activity against Staphylococcus aureus USA300 strain FPR3757 infected in mouse model of lethal peritonitis assessed as mouse survival at 2 uM, im dosed 1 hr post infection and measured after 5 days post infection; format: functional, organism-based
Method in brief: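 Mice, six per group, infected i.p. with 1 × 10^8 CFU ml−1 S. aureus USA300 FPR3757 in PBS with 5% mucin. Compound given i.m. at 2 μM 1 h later; vehicle 45% w/v (2-hydroxypropyl)-β-cyclodextrin in water i.v.; vancomycin i.v. as control. Monitored twice daily for 5 days, pre-moribund animals euthanized. Survival compared by log-rank test.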

Enterococcus faecium [17] = test: Antimicrobial activity against Enterococcus faecium assessed as inhibition of microbial growth at 45 uM after 24 hrs; format: functional, organism-based; method in brief: as §4
Acinetobacter baumannii [18] = test: Antimicrobial activity against Acinetobacter baumannii assessed as inhibition of microbial growth at 45 uM after 24 hrs; format: functional, organism-based; method in brief: as §4
Staphylococcus aureus [19] = test: Bactericidal activity against methicillin-resistant Staphylococcus aureus at MIC measured after drug wash out after 120 mins by time kill assay; format: functional
Method in brief: (§5)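 MRSA from stationary phase was regrown 3 h in TSB and seeded at OD600 0.5. […] After 120 min, cells were centrifuged and washed, serially diluted and plated for CFU. Percent recovery is relative to no-drug controls.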

Klebsiella pneumoniae [20] = test: Induction of spontaneous mutation in Klebsiella pneumoniae at 2 to 10 MIC; format: functional, organism-based
Enterococcus faecium [21] = test: Bactericidal activity against Enterococcus faecium after 24 hrs; format: functional
Enterococcus faecium [22] = test: Antimicrobial activity against Enterococcus faecium assessed as inhibition of microbial growth after 24 hrs; format: functional; method in brief: as §1
Staphylococcus aureus [23] = test: Antimicrobial activity against Staphylococcus aureus assessed as inhibition of microbial growth after 24 hrs; format: functional; method in brief: as §1
[24] = Selectivity index, ratio of IC50 for human A549 cells to MIC for Staphylococcus aureus
[25] = Selectivity index, ratio of IC50 for human A549 cells to MIC for Enterococcus faecium
Staphylococcus aureus [26] = test: Effect on bacterial density of methicillin-resistant Staphylococcus aureus at MIC measured over 2 hrs period by time kill assay; format: functional, organism-based
[27] = Selectivity index, ratio of IC50 for human A549 cells to MIC for Acinetobacter baumannii
Staphylococcus aureus [28] = test: Antibiofilm activity against Staphylococcus aureus incubated for 24 hrs followed by biofilm resuspension in PBS and measured after 24 hrs; format: functional; method in brief: as §3
Enterobacter cloacae [29] = test: Induction of spontaneous mutation in Enterobacter cloacae at 2 to 10 MIC; format: functional, organism-based
Pseudomonas aeruginosa [30] = test: Antibiofilm activity against Pseudomonas aeruginosa incubated for 24 hrs followed by biofilm resuspension in PBS and measured after 24 hrs; format: functional; method in brief: as §3
Acinetobacter baumannii [31] = test: Induction of spontaneous mutation in Acinetobacter baumannii at 2 to 10 MIC; format: functional, organism-based
Enterobacter cloacae [32] = test: Antimicrobial activity against Enterobacter cloacae assessed as inhibition of microbial growth at 45 uM after 24 hrs; format: functional, organism-based; method in brief: as §4
Enterobacter cloacae [33] = test: Antibiofilm activity against Enterobacter cloacae incubated for 24 hrs followed by biofilm resuspension in PBS and measured after 24 hrs; format: functional; method in brief: as §3
Staphylococcus aureus [34] = test: Ratio of MIC for Staphylococcus aureus measured after 8 cycle passage to MIC for wild type Staphylococcus aureus; format: functional
[35] = Cytotoxicity against human A549 cells assessed as cell viability recovery at 225 uM after 48 hrs by MTT assay; format: cell-based; details: read-out: Activity; method in brief: as §2
Acinetobacter baumannii [36] = test: Bactericidal activity against Acinetobacter baumannii after 24 hrs; format: functional
[37] = Selectivity index, ratio of IC50 for human A549 cells to MIC for Pseudomonas aeruginosa
Staphylococcus aureus [38] = test: Bactericidal activity against methicillin-resistant Staphylococcus aureus assessed as cell survival recovery at MIC measured after drug wash out after 120 mins by time kill assay; format: functional; method in brief: as §5
Pseudomonas aeruginosa [39] = test: Antimicrobial activity against Pseudomonas aeruginosa assessed as inhibition of microbial growth after 24 hrs; format: functional; method in brief: as §1
Pseudomonas aeruginosa [40] = test: Bactericidal activity against Pseudomonas aeruginosa after 24 hrs; format: functional
Klebsiella pneumoniae [41] = test: Antibiofilm activity against Klebsiella pneumoniae incubated for 24 hrs followed by biofilm resuspension in PBS and measured after 24 hrs; format: functional; method in brief: as §3
Staphylococcus aureus [42] = test: Antimicrobial activity against Staphylococcus aureus assessed as inhibition of microbial growth at 45 uM after 24 hrs; format: functional, organism-based; method in brief: as §4
Acinetobacter baumannii [43] = test: Antibiofilm activity against Acinetobacter baumannii incubated for 24 hrs followed by biofilm resuspension in PBS and measured after 24 hrs; format: functional; method in brief: as §3
[44] = Selectivity index, ratio of IC50 for human A549 cells to MIC for Klebsiella pneumoniae
Acinetobacter baumannii [45] = test: Antimicrobial activity against Acinetobacter baumannii assessed as inhibition of microbial growth after 24 hrs; format: functional; method in brief: as §1
A549 = test: Cytotoxicity against human A549 cells after 48 hrs by MTT assay; format: cell-based; details: A549, 48 h; method in brief: as §2
[46] = Induction of hemolysis in human RBC at 10 uM incubated for 15 mins; format: cell-based, Erythrocyte; details: red blood cells, read-out: Activity
Method in brief: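 Human RBCs from whole blood, resuspended 20% v/v in HA buffer (NaCl, CaCl2), compound 10 μM, 15 min at 37°C. Centrifuged 5,500 g for 1 min, supernatant OD543 read. Percent hemolysis against DMF vehicle (0%) and 1.0% Triton X-100 (100%); triplicate.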

CCCCCCCN1C(=N)N(CCCC[C@H]2CNC(=N)N2CCc2cccc(C(F)(F)F)c2)C[C@@H]1CCCC
MIC (Enterobacter cloacae [1]): 1.6 µM
Activity (Staphylococcus aureus [2]): inactive
viability at 48 h [3]: > 63%
Activity (Pseudomonas aeruginosa [4]): inactive
Selectivity Index [5]: 100
MBEC50 (Enterococcus faecium [6]): 39 µM
MIC (Klebsiella pneumoniae [7]): 1.6 µM
growth inhibition (GI) (Klebsiella pneumoniae [8]): Active
Activity (Enterococcus faecium [9]): inactive
growth inhibition (GI) (Pseudomonas aeruginosa [10]): inactive
growth inhibition (GI) (Pseudomonas aeruginosa [11]): Active
MBC90 (Staphylococcus aureus [12]): 3.1 µM (≈ 1.71 µg/mL)
MBC90 (Enterobacter cloacae [13]): 3.1 µM (≈ 1.71 µg/mL)
growth inhibition (GI) (Pseudomonas aeruginosa [14]): Active
MBC90 (Klebsiella pneumoniae [15]): 2.4 µM (≈ 1.32 µg/mL)
Activity (Staphylococcus aureus [16]): Active
growth inhibition (GI) (Enterococcus faecium [17]): Active
growth inhibition (GI) (Acinetobacter baumannii [18]): Active
fold change (FC) (Staphylococcus aureus [19]): 2.5
Activity (Klebsiella pneumoniae [20]): inactive
MBC90 (Enterococcus faecium [21]): 1.9 µM (≈ 1.05 µg/mL)
MIC (Enterococcus faecium [22]): 1.6 µM
MIC (Staphylococcus aureus [23]): 1.6 µM
Selectivity Index [24]: 100
Selectivity Index [25]: 100
Activity (Staphylococcus aureus [26]): inactive
Selectivity Index [27]: 100
MBEC50 (Staphylococcus aureus [28]): 14 µM
Activity (Enterobacter cloacae [29]): inactive
MBEC50 (Pseudomonas aeruginosa [30]): 20 µM
Activity (Acinetobacter baumannii [31]): inactive
growth inhibition (GI) (Enterobacter cloacae [32]): Active
MBEC50 (Enterobacter cloacae [33]): 13 µM
Ratio (Staphylococcus aureus [34]): 2
viability at 48 h, 225 µM [35]: 40%
MBC90 (Acinetobacter baumannii [36]): 3.1 µM (≈ 1.71 µg/mL)
Selectivity Index [37]: 100
Survival (Staphylococcus aureus [38]): 0.2%
MIC (Pseudomonas aeruginosa [39]): 1.6 µM
MBC90 (Pseudomonas aeruginosa [40]): 4 µM (≈ 2.2 µg/mL)
MBEC50 (Klebsiella pneumoniae [41]): 7 µM
growth inhibition (GI) (Staphylococcus aureus [42]): Active
MBEC50 (Acinetobacter baumannii [43]): 15 µM
Selectivity Index [44]: 100
MIC (Acinetobacter baumannii [45]): 1.6 µM
IC50 (A549): 164 µM
hemolysis at 0.25 h, 10 µM [46]: 0.34%
